Assay results as given in ChEMBL document CHEMBL1148286.

What was measured:
[1] = molecular target: Transthyretin (Homo sapiens) (UniProt P02766); experiment: Transthyretin (TTR) amyloidogenesis inhibition activity by employing an acid-mediated (pH 4.4) WTTTR amyloid fibril formation assay, at 7.2 uM conc.; assay type: functional
Outline: (§1)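 WT TTR (3.6 µM tetramer) in 10 mM phosphate, 100 mM KCl, 1 mM EDTA pH 7.6, preincubated 30 min at 25 °C with compound from DMSO stock. Acidified to pH 4.4 with acetate buffer, then held 72 h at 37 °C without agitation. Turbidity read at 350 and 400 nm after vortexing. Expressed as % of the no-inhibitor control; triplicate.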

[2] = molecular target: Transthyretin (Homo sapiens) (UniProt P02766); experiment: Transthyretin (TTR) amyloidogenesis inhibition activity by employing an acid-mediated (pH 4.4) WTTTR amyloid fibril formation assay, at 3.6 uM conc.; assay type: functional; outline: as §1
[3] = molecular target: Transthyretin (Homo sapiens) (UniProt P02766); experiment: Ability to bind TTR selectively over all other proteins in human blood plasma (equiv bound); assay type: cell-free
Outline: (§2)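 Human blood plasma (1.0 mL) incubated with compound from 1.44 mM DMSO stock (final 10.8 µM) at 37 °C for 24 h with rocking. Pre-cleared with quenched sepharose, then TTR captured on anti-TTR antibody sepharose at 4 °C, washed with TSA/0.05% saponin and TSA. Eluted with 100 mM triethylamine pH 11.5. Ligand:TTR stoichiometry measured by reverse-phase HPLC (maximum 2 per tetramer).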

[4] = molecular target: Transthyretin (Homo sapiens) (UniProt P02766); experiment: The second dissociation constant for binding to WT TTR determined by isothermal titration calorimetry (25 C, pH 8.0)
[5] = molecular target: Transthyretin (Homo sapiens) (UniProt P02766); experiment: The first dissociation constant for binding to WT TTR determined by isothermal titration calorimetry (25 C, pH 8.0)
[6] = molecular target: Transthyretin (Homo sapiens) (UniProt P02766); experiment: Ability to bind TTR selectively over all other proteins in human blood plasma (equiv bound); None observed; assay type: cell-free; outline: as §2

Fibril formation [1] [%]	Fibril formation [2] [%]	Plasma selectivity [3]	Structure (SMILES)	further results
69.9			COc1ccc(-c2ccc(F)cc2F)cc1C(=O)O	
4.4	30.6	1.3	O=Cc1cccc(-c2cc(Cl)cc(Cl)c2)c1	
3.3	30	0.89	OCc1cccc(-c2cc(Cl)cc(Cl)c2)c1	
19.5			Oc1cccc(-c2ccccc2F)c1	
2.6	32.6	0.2	O=C(O)c1ccc(-c2ccc(F)cc2F)cc1	
4.5	28.5		O=C(O)c1ccc(-c2c(F)cccc2F)cc1	Kd2 [4]: 1300 nM
100			Fc1ccc(-c2ccccc2)cc1	
2.5	38.7	0.07	O=C(O)c1cc(-c2ccccc2F)ccc1O	
15.7			O=C(O)c1cccc(-c2ccc(F)cc2)c1	
1	35.5	None observed	O=C(O)c1cc(-c2cc(F)cc(F)c2)ccc1O	
100			Fc1ccc(-c2ccccc2)c(F)c1	
9.8	39.4	None observed	O=C(O)c1cccc(-c2ccccc2F)c1	
35.4			O=Cc1cccc(-c2ccccc2)c1	
46.3			Oc1cccc(-c2ccc(F)cc2)c1	
4.8	32.4	0.08	O=C(O)c1ccc(-c2ccccc2F)cc1	
10.2	40.9	0.18	Oc1cccc(-c2cc(F)cc(F)c2)c1	
25.4			O=Cc1ccc(-c2cc(Cl)cc(Cl)c2)cc1	
3.7	35.7	1.27	O=C(O)c1ccc(-c2cc(F)cc(F)c2)cc1	Kd2 [4]: 1100 nM; Kd1 [5]: 9 nM
3.5	38.5	None observed	O=C(O)c1cccc(-c2cc(F)c(O)c(F)c2)c1	
16.4			Oc1ccc(-c2cc(F)cc(F)c2)cc1	
13.3			O=C(O)c1ccc(-c2ccc(F)cc2)cc1	
3.4	31.7	0.07	O=C(O)c1ccc(-c2cc(F)c(O)c(F)c2)cc1	
99.4			Fc1ccccc1-c1ccccc1	
32.4			Oc1ccc(-c2ccc(F)cc2F)cc1	
7.1	34.5	1.96	O=Cc1ccccc1-c1cc(Cl)cc(Cl)c1	
53.1			Oc1ccc(-c2ccc(F)cc2)cc1	

Fibril formation [1] [%]	Fibril formation [2] [%]	Plasma selectivity [3]	Structure (SMILES)	further results
5.6	35.7	0.23	O=C(O)c1cccc(-c2cc(F)cc(F)c2)c1	
52.2			Clc1cc(Cl)cc(-c2ccccc2)c1	
3.8	25.8	0.26	O=C(O)c1ccc(-c2cc(Cl)c(O)c(Cl)c2)cc1	
100			OCc1ccc(-c2ccccc2)cc1	
4.4	25.5	0.12	O=C(O)c1cccc(-c2cc(Cl)c(O)c(Cl)c2)c1	
19.6			Oc1ccc(-c2ccccc2F)cc1	
85.5			OCc1cccc(-c2ccccc2)c1	
30.8			O=C(O)c1cccc(-c2ccccc2)c1	
2.6	38.7	0.09	O=C(O)c1cc(-c2ccc(F)cc2)ccc1O	
6.7	35.1	0.29	O=C(O)c1cccc(-c2c(F)cccc2F)c1	
3	32.7	0.8	O=C(O)c1cccc(-c2cc(Cl)cc(Cl)c2)c1	
38.5			COC(=O)c1cc(-c2ccc(F)cc2F)ccc1O	
31.5			Oc1cccc(-c2ccc(F)cc2F)c1	
3.4	37		O=C(O)c1cc(-c2ccc(F)cc2F)ccc1O	
45.4			O=C(O)c1ccccc1-c1cc(Cl)cc(Cl)c1	
72.5			O=Cc1ccccc1-c1ccccc1	
4.9	41.2	1.56	O=C(O)c1ccc(-c2cc(Cl)cc(Cl)c2)cc1	
100			Fc1cc(F)cc(-c2ccccc2)c1	
14.3	51.5	0.08	O=C(O)c1ccc(-c2ccccc2)cc1	
64.3			O=Cc1cccc(-c2cc(F)cc(F)c2)c1	
9.1	39.4		O=C(O)c1cccc(-c2ccc(F)cc2F)c1	Plasma selectivity [6]: None observed
81			OCc1ccccc1-c1ccccc1	
5.9	38.9	0.54	OCc1ccc(-c2cc(Cl)cc(Cl)c2)cc1	
15.4	47.4		O=C(O)c1cc(-c2ccccc2)ccc1O	Plasma selectivity [6]: None observed
7.7	33.6		OCc1ccccc1-c1cc(Cl)cc(Cl)c1	Plasma selectivity [6]: None observed
69.6			O=Cc1ccc(-c2cc(F)cc(F)c2)cc1	

Structure (SMILES)	Fibril formation [1] [%]	Fibril formation [2] [%]	Plasma selectivity [3]	further results
Oc1cccc(-c2ccccc2)c1	61.2			
O=C(O)c1cc(-c2ccc(Cl)cc2Cl)ccc1O	3.6	29.9	0.27	
O=Cc1ccc(-c2ccccc2)cc1	93.5			
